Data published in ChEMBL document CHEMBL1212911, “Identification of potent and selective amidobipyridyl inhibitors of protein kinase D” (J Med Chem, 2010).
pEC50, pIC50: −log10 of the molar value. Active and inactive are the calls of the source. The rule behind the calls is not given here.

Tests used:
[1] = target: T1, Protein kinase C epsilon type (Homo sapiens) (UniProt Q02156); experiment: Inhibition of PKCepsilon; conditions: concentration not given here
T1 sequence (whole entry): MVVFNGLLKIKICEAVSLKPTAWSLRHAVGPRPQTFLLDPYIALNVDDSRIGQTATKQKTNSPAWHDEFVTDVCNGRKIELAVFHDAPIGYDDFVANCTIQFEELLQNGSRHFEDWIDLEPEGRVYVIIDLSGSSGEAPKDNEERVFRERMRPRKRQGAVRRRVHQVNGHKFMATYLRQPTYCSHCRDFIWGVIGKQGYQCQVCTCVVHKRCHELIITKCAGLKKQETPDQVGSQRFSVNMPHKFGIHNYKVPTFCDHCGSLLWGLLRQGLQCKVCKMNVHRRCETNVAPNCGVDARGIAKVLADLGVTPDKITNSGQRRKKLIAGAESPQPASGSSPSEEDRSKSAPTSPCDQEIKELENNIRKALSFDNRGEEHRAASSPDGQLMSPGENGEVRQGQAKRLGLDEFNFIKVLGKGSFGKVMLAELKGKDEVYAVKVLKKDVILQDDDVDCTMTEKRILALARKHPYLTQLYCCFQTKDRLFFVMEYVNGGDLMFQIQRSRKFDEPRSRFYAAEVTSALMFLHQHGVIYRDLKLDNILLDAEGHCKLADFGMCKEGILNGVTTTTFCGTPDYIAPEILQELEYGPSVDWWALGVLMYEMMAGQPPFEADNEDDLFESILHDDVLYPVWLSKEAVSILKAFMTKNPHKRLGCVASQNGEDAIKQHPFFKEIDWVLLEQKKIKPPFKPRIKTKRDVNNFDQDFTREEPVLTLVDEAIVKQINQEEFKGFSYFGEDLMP

[2] = target: Beta-1 adrenergic receptor (Homo sapiens, UniProt P08588); experiment: Inhibition of beta-1 adrenoceptor
[3] = system: Rattus norvegicus; experiment: Ex vivo inhibition of PKD in PBMC isolated from Dahl salt-sensitive sc dosed rat assessed as inhibition of PMA-induced HDAC phosphorylation
[4] = system: Plasma; experiment: Drug level in Dahl salt-sensitive rat plasma at 5 mg/kg, sc qd; conditions: in vivo
[5] = Inhibition of alpha1 adrenoceptor
[6] = target: T2, Serine/threonine-protein kinase D1 (Homo sapiens, UniProt Q15139); experiment: Inhibition of PKD1 assessed as inhibition of HDAC5 neuclear export
T2 sequence (Q15139 whole entry): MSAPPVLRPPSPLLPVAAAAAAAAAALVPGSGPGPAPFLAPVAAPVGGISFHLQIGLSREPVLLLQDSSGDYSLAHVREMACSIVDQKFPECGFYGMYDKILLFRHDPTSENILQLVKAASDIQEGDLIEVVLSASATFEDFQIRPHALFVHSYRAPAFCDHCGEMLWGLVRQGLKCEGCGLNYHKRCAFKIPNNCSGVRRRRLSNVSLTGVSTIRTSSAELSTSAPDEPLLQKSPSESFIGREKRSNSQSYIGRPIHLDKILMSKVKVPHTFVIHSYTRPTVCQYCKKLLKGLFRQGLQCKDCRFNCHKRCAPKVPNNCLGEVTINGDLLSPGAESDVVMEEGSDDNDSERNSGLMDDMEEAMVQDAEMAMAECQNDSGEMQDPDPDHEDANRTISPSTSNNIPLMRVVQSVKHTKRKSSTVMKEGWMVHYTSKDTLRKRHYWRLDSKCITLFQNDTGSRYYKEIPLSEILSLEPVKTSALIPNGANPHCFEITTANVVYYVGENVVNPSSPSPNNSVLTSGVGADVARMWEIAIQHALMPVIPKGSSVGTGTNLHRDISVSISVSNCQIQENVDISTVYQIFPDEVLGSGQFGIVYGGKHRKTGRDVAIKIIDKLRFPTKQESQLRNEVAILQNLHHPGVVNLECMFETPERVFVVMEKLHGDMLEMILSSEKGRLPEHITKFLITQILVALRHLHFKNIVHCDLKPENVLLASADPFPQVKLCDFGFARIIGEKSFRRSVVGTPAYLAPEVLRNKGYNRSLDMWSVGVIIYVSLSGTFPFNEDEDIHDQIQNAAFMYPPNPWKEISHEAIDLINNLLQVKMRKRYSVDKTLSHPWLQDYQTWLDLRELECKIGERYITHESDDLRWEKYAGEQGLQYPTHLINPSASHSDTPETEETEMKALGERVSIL
Method in brief: (§1)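 Neonatal rat ventricular myocytes infected with adenovirus encoding GFP-HDAC5 and plated on gelatin-coated wells. Cells exposed to compound and stimulated with PGF2α for 2 h, then fixed. Cytoplasmic versus nuclear GFP intensity quantified by high-content imaging.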

[7] = target: Pkd1 (Rattus norvegicus) (UniProt Q9ERV0); experiment: Inhibition of PKD1 in rat ventricular myosyte assessed as inhibition of HDAC5 neuclear export; method in brief: as §1
[8] = system: Rattus norvegicus; experiment: Antihypertensive activity in thoracic aortic banded Sprague-Dawley rat assessed as inhibition of cardia hypertrophy at 5 mg/kg, sc; format: functional, organism-based; design: dose 5 mg/kg; conditions: Aorta
Method in brief: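 Rats fitted with an aortic occlusion cuff or given sham surgery. Dosed 5 mg/kg/day sc in acidified captisol, or vehicle, for 2 weeks. End-point cardiac performance assessed by ultrasound and hemodynamics by direct catheterization.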

[9] = target: Protein kinase C delta type (Homo sapiens) (UniProt Q05655); experiment: Inhibition of human PKCdelta; conditions: concentration not given here
Method in brief: (§2)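 Selectivity screen run externally (Invitrogen SelectScreen). Percent inhibition measured at 1 μM compound, mean of 2 measurements.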

[10] = Volume of distribution at steady state in Sprague-Dawley rat at 2 mg/kg, iv and 5 mg/kg, po; format: ADME, organism-based; conditions: in vivo, read-out: Vdss
Method in brief: (§3)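 Rats dosed iv 2 mg/kg (n = 2) or po 5 mg/kg (n = 3) in 10% NMP, 10% Cremophor, 80% pH 4.63 buffer. PK parameters derived from iv dosing, reported as mean ± SD.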

[11] = target: Calcium/calmodulin-dependent protein kinase type 1D (Homo sapiens) (UniProt Q8IU85); experiment: Inhibition of CaMK1delta; conditions: concentration not given here; method in brief: as §2
[12] = target: Serine/threonine-protein kinase MARK1 (Homo sapiens) (UniProt Q9P0L2); experiment: Inhibition of human MARK1; conditions: concentration not given here; method in brief: as §2
[13] = Half life in rats after 2 mg/kg intravenous dose; format: ADME, organism-based; design: dose 2 mg/kg, route intravenous; conditions: Sprague-Dawley, rat, in vivo; method in brief: as §3
[14] = organism: Rattus norvegicus; experiment: Inhibition of PMA-induced PKD autophosphorylation in Dahl salt-sensitive rat PBMC
Method in brief: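 Male Dahl salt-sensitive rats, 6–7 weeks old, were switched from a 0.49% to an 8.0% NaCl diet for 2 weeks. Dosing was daily sc (1.0 mL/kg) with vehicle (10% 1 N HCl/90% of 10% captisol, pH 4.6 buffer) or 0.5, 1.5 or 5 mg/kg compound. On day 14, PBMCs were isolated and stimulated with PMA. The read-out was PKD Ser916 autophosphorylation.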

Chain of Pkd1 (Rattus norvegicus) (Q9ERV0 as listed by the source): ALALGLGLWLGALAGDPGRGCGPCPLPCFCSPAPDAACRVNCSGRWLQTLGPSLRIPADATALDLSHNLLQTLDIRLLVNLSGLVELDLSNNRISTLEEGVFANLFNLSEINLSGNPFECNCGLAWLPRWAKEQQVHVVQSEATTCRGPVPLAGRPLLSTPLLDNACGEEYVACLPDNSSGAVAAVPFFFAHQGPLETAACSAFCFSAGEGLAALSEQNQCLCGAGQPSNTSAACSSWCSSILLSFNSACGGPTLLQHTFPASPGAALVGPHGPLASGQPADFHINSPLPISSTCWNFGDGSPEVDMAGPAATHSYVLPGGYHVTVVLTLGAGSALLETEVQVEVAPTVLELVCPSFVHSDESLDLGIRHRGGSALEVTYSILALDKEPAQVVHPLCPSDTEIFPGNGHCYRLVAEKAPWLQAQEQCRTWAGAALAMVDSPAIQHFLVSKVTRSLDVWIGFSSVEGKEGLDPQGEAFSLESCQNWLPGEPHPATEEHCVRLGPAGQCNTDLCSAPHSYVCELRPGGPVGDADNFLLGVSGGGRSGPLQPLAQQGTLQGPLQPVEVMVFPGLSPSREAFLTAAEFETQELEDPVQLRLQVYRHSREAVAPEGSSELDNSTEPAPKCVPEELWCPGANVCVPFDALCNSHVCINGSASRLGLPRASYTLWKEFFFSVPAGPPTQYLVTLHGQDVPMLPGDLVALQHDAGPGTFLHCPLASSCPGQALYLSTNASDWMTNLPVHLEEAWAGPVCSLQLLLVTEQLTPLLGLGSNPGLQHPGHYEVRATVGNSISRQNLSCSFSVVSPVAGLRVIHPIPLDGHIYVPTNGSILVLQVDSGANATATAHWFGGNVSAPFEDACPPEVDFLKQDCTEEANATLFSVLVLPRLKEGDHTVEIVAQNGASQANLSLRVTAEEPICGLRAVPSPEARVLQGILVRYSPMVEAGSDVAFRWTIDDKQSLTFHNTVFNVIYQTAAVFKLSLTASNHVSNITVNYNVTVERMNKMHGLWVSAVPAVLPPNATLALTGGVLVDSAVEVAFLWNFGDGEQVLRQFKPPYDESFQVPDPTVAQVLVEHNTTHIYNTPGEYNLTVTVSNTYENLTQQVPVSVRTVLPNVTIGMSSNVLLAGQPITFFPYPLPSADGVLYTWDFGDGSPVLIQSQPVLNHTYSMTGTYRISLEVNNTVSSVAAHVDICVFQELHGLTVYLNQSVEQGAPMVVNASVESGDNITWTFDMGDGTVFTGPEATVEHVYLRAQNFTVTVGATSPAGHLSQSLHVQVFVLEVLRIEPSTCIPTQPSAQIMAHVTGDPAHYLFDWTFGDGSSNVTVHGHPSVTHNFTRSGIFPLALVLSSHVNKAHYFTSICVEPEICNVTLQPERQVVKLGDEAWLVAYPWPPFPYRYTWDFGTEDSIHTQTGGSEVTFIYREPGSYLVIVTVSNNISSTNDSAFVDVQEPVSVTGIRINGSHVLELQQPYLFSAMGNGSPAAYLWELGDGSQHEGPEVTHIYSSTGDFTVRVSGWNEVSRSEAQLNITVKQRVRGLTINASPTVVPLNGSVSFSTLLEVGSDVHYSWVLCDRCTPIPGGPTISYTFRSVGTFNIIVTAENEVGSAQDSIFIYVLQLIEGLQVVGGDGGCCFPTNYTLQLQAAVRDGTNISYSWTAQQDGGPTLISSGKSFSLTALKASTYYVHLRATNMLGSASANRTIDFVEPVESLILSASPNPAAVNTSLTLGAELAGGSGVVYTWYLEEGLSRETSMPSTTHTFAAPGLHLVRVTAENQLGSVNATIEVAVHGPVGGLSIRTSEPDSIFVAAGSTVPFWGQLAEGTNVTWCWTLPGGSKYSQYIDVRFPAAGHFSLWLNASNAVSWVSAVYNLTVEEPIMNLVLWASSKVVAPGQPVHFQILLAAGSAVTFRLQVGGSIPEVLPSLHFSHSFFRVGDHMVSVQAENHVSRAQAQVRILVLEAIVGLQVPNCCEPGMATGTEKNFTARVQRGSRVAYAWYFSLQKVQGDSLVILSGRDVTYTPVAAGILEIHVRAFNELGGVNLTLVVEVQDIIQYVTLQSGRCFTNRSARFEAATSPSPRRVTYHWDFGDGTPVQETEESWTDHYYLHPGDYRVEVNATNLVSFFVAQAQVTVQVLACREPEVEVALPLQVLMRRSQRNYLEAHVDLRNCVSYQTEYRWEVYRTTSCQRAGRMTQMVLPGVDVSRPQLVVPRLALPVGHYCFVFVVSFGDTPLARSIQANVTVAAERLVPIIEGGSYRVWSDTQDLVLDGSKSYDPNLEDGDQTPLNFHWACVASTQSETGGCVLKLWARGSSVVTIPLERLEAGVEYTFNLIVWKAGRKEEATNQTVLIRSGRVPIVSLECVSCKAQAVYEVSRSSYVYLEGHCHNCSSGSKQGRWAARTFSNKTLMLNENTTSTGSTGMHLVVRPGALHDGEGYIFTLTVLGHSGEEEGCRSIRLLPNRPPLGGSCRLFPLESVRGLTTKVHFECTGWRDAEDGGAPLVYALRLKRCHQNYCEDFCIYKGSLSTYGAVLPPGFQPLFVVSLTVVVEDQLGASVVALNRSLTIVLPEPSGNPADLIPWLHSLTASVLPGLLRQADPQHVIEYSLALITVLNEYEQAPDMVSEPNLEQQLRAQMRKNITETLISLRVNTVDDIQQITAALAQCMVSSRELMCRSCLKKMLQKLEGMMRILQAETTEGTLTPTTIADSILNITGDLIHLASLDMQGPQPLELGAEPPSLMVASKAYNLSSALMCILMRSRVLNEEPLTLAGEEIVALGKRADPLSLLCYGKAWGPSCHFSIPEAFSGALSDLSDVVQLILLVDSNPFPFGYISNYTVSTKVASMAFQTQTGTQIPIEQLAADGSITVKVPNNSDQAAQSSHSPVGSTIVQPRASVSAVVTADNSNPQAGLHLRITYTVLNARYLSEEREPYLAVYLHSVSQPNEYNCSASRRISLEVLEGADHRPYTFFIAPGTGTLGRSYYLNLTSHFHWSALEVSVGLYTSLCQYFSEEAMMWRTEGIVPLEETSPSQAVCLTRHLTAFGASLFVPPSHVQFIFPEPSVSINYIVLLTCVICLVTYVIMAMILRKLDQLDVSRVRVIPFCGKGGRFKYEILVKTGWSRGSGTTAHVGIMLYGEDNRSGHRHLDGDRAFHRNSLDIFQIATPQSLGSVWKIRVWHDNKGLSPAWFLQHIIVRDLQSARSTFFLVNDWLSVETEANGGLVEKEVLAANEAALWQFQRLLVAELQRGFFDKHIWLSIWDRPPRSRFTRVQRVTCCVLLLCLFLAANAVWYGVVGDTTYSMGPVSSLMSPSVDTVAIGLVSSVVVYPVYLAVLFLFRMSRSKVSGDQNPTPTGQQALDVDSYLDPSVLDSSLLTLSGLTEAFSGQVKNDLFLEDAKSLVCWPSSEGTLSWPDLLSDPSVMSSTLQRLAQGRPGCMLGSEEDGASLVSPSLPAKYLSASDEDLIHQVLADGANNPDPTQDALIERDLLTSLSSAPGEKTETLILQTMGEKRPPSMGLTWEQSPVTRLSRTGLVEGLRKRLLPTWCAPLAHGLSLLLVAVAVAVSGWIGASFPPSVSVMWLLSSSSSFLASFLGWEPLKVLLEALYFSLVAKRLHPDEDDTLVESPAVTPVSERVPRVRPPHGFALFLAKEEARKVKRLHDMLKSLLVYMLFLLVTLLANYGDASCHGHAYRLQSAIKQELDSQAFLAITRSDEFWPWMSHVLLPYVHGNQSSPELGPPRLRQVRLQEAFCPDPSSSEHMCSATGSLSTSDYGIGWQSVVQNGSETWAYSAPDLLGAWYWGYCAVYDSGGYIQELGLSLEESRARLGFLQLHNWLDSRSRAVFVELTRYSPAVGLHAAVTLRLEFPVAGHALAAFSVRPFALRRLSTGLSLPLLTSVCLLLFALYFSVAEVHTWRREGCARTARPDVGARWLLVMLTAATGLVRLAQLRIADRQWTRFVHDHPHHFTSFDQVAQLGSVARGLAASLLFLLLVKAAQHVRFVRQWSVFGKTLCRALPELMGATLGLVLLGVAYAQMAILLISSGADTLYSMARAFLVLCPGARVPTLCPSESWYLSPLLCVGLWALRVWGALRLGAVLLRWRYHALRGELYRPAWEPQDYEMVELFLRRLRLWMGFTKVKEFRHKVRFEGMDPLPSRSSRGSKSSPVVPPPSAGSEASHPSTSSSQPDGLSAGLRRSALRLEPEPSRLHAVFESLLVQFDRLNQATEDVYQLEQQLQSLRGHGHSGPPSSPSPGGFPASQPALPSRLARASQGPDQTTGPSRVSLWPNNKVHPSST
Chain of Beta-1 adrenergic receptor (P08588 whole entry): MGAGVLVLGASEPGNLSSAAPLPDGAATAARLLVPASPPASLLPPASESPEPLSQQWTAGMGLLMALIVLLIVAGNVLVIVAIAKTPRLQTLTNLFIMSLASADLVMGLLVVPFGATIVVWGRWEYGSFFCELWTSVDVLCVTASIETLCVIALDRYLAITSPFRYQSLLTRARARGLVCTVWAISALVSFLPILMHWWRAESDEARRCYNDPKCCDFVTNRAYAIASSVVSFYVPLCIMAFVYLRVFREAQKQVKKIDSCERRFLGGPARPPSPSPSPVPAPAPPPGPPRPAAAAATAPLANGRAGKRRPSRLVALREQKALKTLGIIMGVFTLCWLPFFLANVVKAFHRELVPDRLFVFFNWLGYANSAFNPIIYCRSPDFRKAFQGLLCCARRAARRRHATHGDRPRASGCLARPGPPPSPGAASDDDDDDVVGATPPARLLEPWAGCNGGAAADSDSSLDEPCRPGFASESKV
Chain of Calcium/calmodulin-dependent protein kinase type 1D (Homo sapiens) (Q8IU85 whole entry, looked up): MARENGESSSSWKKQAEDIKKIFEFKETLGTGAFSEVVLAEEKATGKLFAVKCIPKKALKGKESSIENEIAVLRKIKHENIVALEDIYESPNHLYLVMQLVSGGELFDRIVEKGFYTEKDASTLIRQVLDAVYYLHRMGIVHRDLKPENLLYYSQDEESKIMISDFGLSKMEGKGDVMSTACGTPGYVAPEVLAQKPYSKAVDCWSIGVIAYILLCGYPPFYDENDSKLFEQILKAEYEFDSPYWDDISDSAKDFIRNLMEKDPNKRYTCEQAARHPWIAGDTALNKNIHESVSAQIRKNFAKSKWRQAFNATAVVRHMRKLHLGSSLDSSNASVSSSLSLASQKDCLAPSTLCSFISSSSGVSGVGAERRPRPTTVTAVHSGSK

NC(=O)c1cc(-c2ccnc(NC3CCCCC3)c2)nc(N2CCNCC2)c1
inhibition [1]: -3% | pIC50 [2]: 5.08 | Activity [3]: Active | concentration [4]: 230 nM | pIC50 [5]: 5.52 | pEC50 [6]: 7.11 | inhibition [7]: Active | inhibition [8]: inactive | inhibition [9]: 22% | Vd [10]: 22 L/kg | inhibition [11]: 6% | inhibition [12]: 24% | half-life [13]: 3.8 h | inhibition [14]: inactive
